Variants at the floor of the assay were thinned out.
B1: tRNA (parent)
chain: GUUCCGUUGGCGUAAUGGUAACGCGUCUCCCUCCUAAGGAGAAGACUGCGGGUUCGAGUCCCGUACGGAACG

Variants of: B1
Test: yeast fitness relative to wild type (ratio to wild type); higher = fitter; tRNA-Arg(CCU), competitive growth, 37 C, YPD
Method in brief: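 The tRNA-Arg(CCU) gene variants were made by chemical synthesis with a 3% per-site mutation rate at 69 sites and inserted at the native genomic locus of Saccharomyces cerevisiae. After pooling, the strains were competed in YPD at 37°C for 24 hours in six parallel replicates. Gene amplicons from the start population and each end population were read by 100-nucleotide paired-end sequencing, and Darwinian fitness relative to wild type was taken from genotype frequency changes. Genotypes needed ≥ 100 starting reads, and estimates < 0.5 were set to 0.5.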

Row | Variant | yeast fitness
1 | G10U C11G C24U C34U C46A | ≤ 0.5
2 | G10C C34A G67A | ≤ 0.5
3 | G10C U26A | 0.71
4 | C11A A42G U64A G67A | ≤ 0.5
5 | C11A A20U C30G A45C G48A | ≤ 0.5
6 | G10C G48A U54A | ≤ 0.5
7 | C11A A21C U26G A65G A69C | 0.525
8 | G10C G12A U16A C30U | ≤ 0.5
9 | C11A C22G C34A G41A A70U | ≤ 0.5
10 | C11A A42G A43U C46U C62U | 0.582
11 | G10C U13C G18C C27U C33G C46A C55U U64A G68C A70U | ≤ 0.5
12 | C11A A14U C30G | ≤ 0.5
13 | C11A C24U U32A U35C U59C | ≤ 0.5
14 | G10C G51A | 0.585
15 | G10C C46G | 0.708
16 | G10C C31U A57C C62A A70U | ≤ 0.5
17 | G10C U28G C33G C49U A69U | ≤ 0.5
18 | C11A C24G C30G A57U G68U | ≤ 0.5
19 | G10U G12A A43C A69G | 0.566
20 | G10C C33A A45C C55U | ≤ 0.5
21 | G10C U26A C49U | ≤ 0.5
22 | G10C U26A C31U | 0.578
23 | G10C U16C A20G | ≤ 0.5
24 | C11A C27G G67C | ≤ 0.5

Row | Variant | yeast fitness
25 | C11A A14G C31G C34G | ≤ 0.5
26 | G10C U13C G18C C27U C33G C55U U64A G68C A70U | 0.593
27 | C11A A15G C34G G52C C61U | ≤ 0.5
28 | G10C C34A A40G A69U | 0.552
29 | C11A C24U G38C | ≤ 0.5
30 | C11A A37G C49A | 0.653
31 | G10C G12C G39A C61U | ≤ 0.5
32 | G10C G50A C61G | 0.554
33 | C11A A15U C34A G39C A40C G56C C61G C62G G68C | ≤ 0.5
34 | C11A A21U C30A A45U C49U C55U | ≤ 0.5
35 | G10C C33U G48C | ≤ 0.5
36 | G10C C31U A57C C62A | ≤ 0.5
37 | G10C C31A | 0.577
38 | G10C U35G A69C | ≤ 0.5
39 | C11A A15U A20C C34G | ≤ 0.5
40 | G10C G12A U28C C61G C66U | ≤ 0.5
41 | G10U A20C A57G | 0.511
42 | C11A A20C C29U | 0.564
43 | G10C G12A A15G A36U C46U | ≤ 0.5
44 | C11A A36G | 0.646
45 | C11A A36U | 0.559
46 | C11A A43G C61U | ≤ 0.5
47 | C11A A36U C61U A65U | ≤ 0.5
48 | G10C G44C G51C | ≤ 0.5

Row | Variant | yeast fitness
49 | C11A A15C U54C C66G | ≤ 0.5
50 | C11A A45G U53G | ≤ 0.5
51 | G10C U26C A45G C49U C55G | ≤ 0.5
52 | C11A A14G C29U A65C | ≤ 0.5
53 | G10C G23C C33G C46A C66A | ≤ 0.5
54 | G10C U32A A43C C49A | ≤ 0.5
55 | C11A C24G C34U C49A | ≤ 0.5
56 | C11A A14U C30U C33A A36U A57G | ≤ 0.5
57 | G10C U26A C61G A70C | ≤ 0.5
58 | C11A A21U A43U | ≤ 0.5
59 | G10C U35G C66U | ≤ 0.5
60 | C11A A14U C30U C33A A36U A57G A69G | ≤ 0.5
61 | G10C U35G A43C U47C C55U | ≤ 0.5
62 | G10C C34G A40G | ≤ 0.5
63 | C11A C22U G44C C60U A69G | 0.597
64 | C11A A15G A20G A37C G50A G67C | ≤ 0.5
65 | G10C G18A C22U G63A | ≤ 0.5
66 | G10U G17A C29G C55G C60U | ≤ 0.5
67 | C11A A21U A43U G58C C60A C66U | 0.563
68 | C11A C22G C33U C34A G41A A65G | 0.527
69 | C11A A21C U26G A69C | ≤ 0.5
70 | G10C C46G G51A G52A | ≤ 0.5
71 | G10C G56A A70C | 0.554
72 | G10C U16A C30U | 0.54

Row | Variant | yeast fitness
73 | G10U G17A C24A C61G | ≤ 0.5
74 | G10C U47A A57C | ≤ 0.5
75 | G10C G41C | 0.634
76 | C11A A36C G56C | 0.614
77 | C11A A21C G51C U59G | ≤ 0.5
78 | C11A A15C C24A C27A G41C G56A | 0.542
79 | G10C U16A C30U A57G | 0.646
80 | G10C U13C U53C | 0.512
81 | C11A C27A G67A | 0.626
82 | C11A C27A A69U | ≤ 0.5
83 | G10C U53A C66U | ≤ 0.5
84 | G10U A14U G44C | 0.646
85 | G10C C49U C62U | ≤ 0.5
86 | C11A C27G U35A A43U | ≤ 0.5
87 | G10C C33G U64C | ≤ 0.5
88 | G10C C60U | ≤ 0.5
89 | G10C C60A | 0.583
90 | G10C U19G C29U U54A | ≤ 0.5
91 | C11A A20U U47C | ≤ 0.5
92 | C11A A15G C31A C60A | ≤ 0.5
93 | G10C U13A A21U U26C C31U A43U G58A G63C A70C | ≤ 0.5
94 | G10C G25A U26C C46G | ≤ 0.5
95 | C11A A43U G48C C60G | ≤ 0.5
96 | C11A C24U U32A U35C C55A G58A | ≤ 0.5

Row | Variant | yeast fitness
97 | G10C C33A G48A G58A | ≤ 0.5
98 | G10U U32A G38C U64C | ≤ 0.5
99 | G10C C49U A69C | 0.575
100 | C11A A42U G44C U54A C62U A65G | ≤ 0.5
101 | C11A A20U C29U C33G C62A A70U | ≤ 0.5
102 | G10C U32C A42C | ≤ 0.5
103 | G10C C31G A65U | ≤ 0.5
104 | C11A A20U C33U C34U G48A C66U | 0.557
105 | G10C G50A U59A G67U | ≤ 0.5
106 | G10C U26A C49U C55G C60G | ≤ 0.5
107 | G10C C33G A36C U64A A65C | ≤ 0.5
108 | G10C G12A A45C | 0.539
109 | C11A A43G U64A | 0.601
110 | C11A A21U G41A | ≤ 0.5
111 | C11A A21C C55U | ≤ 0.5
112 | G10C G12C G39A G50A A69U | ≤ 0.5
113 | G10C G44A | 0.699
114 | C11A A15G C61U | 0.528
115 | G10C U13A A14G A20G C22A C24G U32G | ≤ 0.5
116 | G10C C33G A36C | ≤ 0.5
117 | C11A A37U G67A | ≤ 0.5
118 | C11A A20G G39A G51A U53A G63C | 0.545
119 | G10C G12C C55A | ≤ 0.5
120 | C11A A43U A45C U53C | ≤ 0.5

Row | Variant | yeast fitness
121 | C11A C27G U35A A43U U54C A65G G68A | ≤ 0.5
122 | G10C U19C A65G A70C | ≤ 0.5
123 | G10C G41A G50C | ≤ 0.5
124 | C11A A21C C31A | 0.567
125 | C11A A14G C24U G41C C55G | 0.581
126 | G10C C34U A40C | 0.667
127 | G10C C34A | 0.504
128 | G10C C55A A65C G68A | ≤ 0.5
129 | G10C U64C | 0.618
130 | C11A A43G | 0.621
131 | C11A A15U C30A A42C | ≤ 0.5
132 | G10C G56A | 0.596
133 | G10U C66U | 0.794
134 | G10C U32A A36G | ≤ 0.5
135 | C11A C27A A40C A43G G48C A65G | 0.541
136 | C11A C27A C29U G58A | ≤ 0.5
137 | C11A A21C A37C A40C A69C | ≤ 0.5
138 | C11A A15U A20C C34G A65C | ≤ 0.5
139 | C11A C24G C30G G56A | ≤ 0.5
140 | G10U G17A C24A C62U C66U | ≤ 0.5
141 | C11A C24A U26A G44C | ≤ 0.5
142 | G10C U13C G18C C27U C33G A37G C55U U64A G68C A70U | ≤ 0.5
143 | G10C U32C A42C G68C | ≤ 0.5
144 | C11A C24U | 0.61

Row | Variant | yeast fitness
145 | G10C G48A U54A A69C | ≤ 0.5
146 | C11A A57G A69G | ≤ 0.5
147 | C11A A21U U54G | ≤ 0.5
148 | G10C G12C C33U U35G | 0.614
149 | G10C G23A A45C U54C | 0.58
150 | C11A C24U C31U G67A | ≤ 0.5
151 | C11A A43U C46U U47G A70U | ≤ 0.5
152 | G10U A14U | ≤ 0.5
153 | C11A A14U C24U C34G U35A A36C C61A | ≤ 0.5
154 | G10C G12U C33U U35G | ≤ 0.5
155 | C11A A37U U54C | 0.678
156 | G10C C34A A40G | 0.631
157 | G10C G18C A45C G56C A70C | ≤ 0.5
158 | C11A A36C A43G G50C | ≤ 0.5
159 | C11A A36G A43C | 0.58
160 | G10C G18A C66U | ≤ 0.5
161 | C11A A21G C34U A37G U47C A57G C62U | ≤ 0.5
162 | C11A A36U A40C | ≤ 0.5
163 | G10C C34G U54C A70U | ≤ 0.5
164 | G10C U26C C55U | 0.507
165 | G10C U16G C31A U32G C55U | ≤ 0.5
166 | G10C U26A G38A A40U | ≤ 0.5
167 | C11A A21U C27A U35G | ≤ 0.5

Reference: the RNAGym collection of RNA variant scans (doi:10.1126/science.aae0568)
